# Results published in ChEMBL document CHEMBL1128222, “Novel inhibitors for multidrug resistance: 1,3,5-triazacycloheptanes” (J Med Chem, 1995).
# Legend:
# P388/ADR [1] = assay: Evaluation of inhibitory activity against multidrug resistant P388 cells (P388/ADR) cells; type: functional, cell-based, Mus musculus
# In short: (§1)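 P388/S and P388/ADR murine leukemia cells are maintained by weekly intraperitoneal passage in female CDF1 mice. For the assay they are seeded at 10^5 cells/mL in RPMI-1640 with 10% FCS, 20 μM β-mercaptoethanol and 100 μg/mL kanamycin. Vinblastine is given with or without modulator (0–5.0 μM; DMSO final 0.25%) for 48 h. Growth is read by MTT and vinblastine IC50 is reported.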
# P388/S [2] = assay: (§2) Evaluation of inhibitory activity against drug sensitive P388 cells (P388/S) cells; type: functional, cell-based, Mus musculus; in short: as §1
# P388/ADR [3] = assay: In vitro relative vinblastin uptake into P388/ADR (murine leukemia/multidrug resistant) cells following 10 uM treatment.; type: functional, Mus musculus
# In short: (§3)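 10^6 P388/S or P388/ADR cells in 1 mL of 20 mM Hepes-buffered medium, pH 7.4. They are incubated with 4.6 kBq [3H]vinblastine with or without 10 μM compound (DMSO final 1%) at 37 °C for 30 min. Cells are then chilled, pelleted at 2 °C and washed twice in cold PBS. They are solubilized in NaOH and counted. The value is uptake relative to untreated cells.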
# P388/S [4] = assay: In vitro relative vinblastin uptake into P388/s (murine leukemia) cells following 10 uM treatment.; type: functional, Mus musculus; in short: as §3
# P388/S [5] = assay: Evaluation of inhibitory activity and cisplatin against drug sensitive P388 cells (P388/S) cells; type: functional, cell-based, Mus musculus; conditions: Mus musculus, P388/S
# In short: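 P388/S or P388/ADR cells at 10^5 cells/mL in RPMI-1640/10% FCS medium. They receive graded adriamycin, mitomycin C or cisplatin, alone or together with 2.5 μM modulator, for 48 h (DMSO final 0.25%). Growth is read by MTT and the antitumor-drug IC50 is reported.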
# P388/ADR [6] = assay: Evaluation of inhibitory activity and adriamycin against multidrug resistant P388 cells (P388/ADR) cells; conditions: Mus musculus
# P388/S [7] = assay: as §2; type: functional, cell-based; conditions: Mus musculus; in short: as §1
Molecule,Relative uptake (P388/ADR [3]),Relative uptake (P388/S [4]),other results
CISPLATIN,,,IC50 (P388/ADR [1]; p388/adr): 61 nM; IC50 (P388/S [2]): 48 nM
COc1ccc(CN2CCCN(Cc3ccc(OC)c(OC)c3)C(=O)NC2=O)cc1OC,1.11,1.06,
O=C1NC(=O)N(Cc2ccc(Cl)cc2)CCCN1Cc1ccc(Cl)cc1,2.86,1.17,
COc1ccc(CN2CCN(Cc3ccc(OC)c(OC)c3)C(=S)NC2=S)cc1OC,5.26,1.21,
O=C1NC(=O)N(Cc2ccccc2)CCN1Cc1ccccc1,1.41,1.09,
COC12[C@H](COC(N)=O)C3=C(C(=O)C(C)=C(N)C3=O)N1C[C@@H]1N[C@@H]12.CSC1=NC(=O)N(Cc2ccc(Cl)cc2)CCN1Cc1ccc(Cl)cc1,,,IC50 (P388/S [5]): 44 nM; IC50 (P388/ADR [6]): 264 nM
CO[C@@]12[C@H](COC(N)=O)C3=C(C(=O)C(C)=C(N)C3=O)N1C[C@@H]1N[C@@H]12 [MITOMYCIN],,,"IC50 (P388/ADR [1]; Mus musculus, P388/ADR): 535 nM; IC50 (P388/S [7]): 48 nM"
